Screens from PubChem.
ZTA DNA inh: counter-screen for EBNA-1 inhibitors: inhibitors of Epstein-Barr virus ZTA | 320,000 tested, 0.15% active | inhibition, % at 11 µM | ZTA-DNA binding, fluorescence polarization; in the data active = inhibition above about 33%
Target sequence (P03206 whole entry, looked up): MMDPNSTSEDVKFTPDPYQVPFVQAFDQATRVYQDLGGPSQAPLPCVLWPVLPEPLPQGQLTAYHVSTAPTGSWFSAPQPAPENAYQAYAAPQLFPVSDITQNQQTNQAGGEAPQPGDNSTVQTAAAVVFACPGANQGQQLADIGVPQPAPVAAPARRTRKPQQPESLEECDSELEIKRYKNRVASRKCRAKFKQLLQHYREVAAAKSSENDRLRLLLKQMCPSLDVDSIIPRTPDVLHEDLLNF
FID counter: counter-screen for HCV NS3 helicase inhibitors: DNA intercalator displacement | inhibition, % at 7.9 µM | DNA fluorescent intercalator displacement, fluorescence | 290,000 tested, 0.17% active; in the data active = inhibition above about 37%;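 note: higher means more ethidium bromide displaced from hairpin DNA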
NR3A LBD binder: modulates the human NR3A ligand-binding domain; 340,000 tested, 2.5% active; Tm shift relative to glycine control, % at 25 µM; NR3A LBD differential scanning fluorimetry, Tm shift; 0% = protein alone, 100% = glycine-bound protein;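 active = melting temperature shift of at least 10% of the positive control shift, at one fixed dose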
NS3 helicase inh: inhibitors of Hepatitis C virus NS3 helicase; NS3 helicase DNA unwinding, Cy5 molecular beacon fluorescence; inhibition, % at 10.9 µM; 290,000 tested, 0.56% active; AID 1800;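 active = inhibition above the mean of all tested compounds plus 3 SD, set per campaign, cut at about 35% in these data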
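assay system = NS3 helicase fragment of HCV | buffer or medium = MOPS pH 6.5, MgCl2, DTT, Tween20, BSA | timing = 60 min unwinding reaction at 25 °C after ATP addition | signal = Cy5 beacon fluorescence read at start and 1 h | read-out basis = % inhibition of unwinding | control set = low DMSO, high thioflavine S at 110 µM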
FGF22 binding: FGF22 (human) thermal shift binding | 340,000 tested, 1.5% active | Q9HCT0 | AID 651658 | recombinant FGF22 thermal shift, SYPRO orange fluorescence; percent of sucrose octasulfate shift, DMSO zero | activity (Tm shift, normalised), % at 9.99 µM;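 active = mean Tm shift, scaled 0 neutral to 100 positive control, at about 1.3% or above, every replicate too, limit read from the data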
Target sequence (Q9HCT0 whole entry, looked up): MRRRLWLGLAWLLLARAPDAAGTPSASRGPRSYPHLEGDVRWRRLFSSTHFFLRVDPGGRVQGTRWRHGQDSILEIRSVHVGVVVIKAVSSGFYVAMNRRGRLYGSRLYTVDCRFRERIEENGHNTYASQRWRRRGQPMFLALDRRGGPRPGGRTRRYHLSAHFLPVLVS
EBNA-1 inhibitor: blocks EBNA-1 binding to DNA. inhibition, % at 14.8 µM. 300,000 tested, 0.34% active. AID 1950. EBNA-1 DNA binding, fluorescence polarization; in the data active = inhibition above about 28%
A number is an active result; . = inactive; / = no result shown. An excerpt weighted towards active compounds, which were near 3.6% of everything screened.

SMILES | ZTA DNA inh | FID counter | NR3A LBD binder | NS3 helicase inh | FGF22 binding | EBNA-1 inhibitor
O=C(O)c1cc(C(=O)O)cc(-c2ccc(/C=c3/sc4nc5ccccc5n4c3=O)o2)c1 | / | . | 10.1 | . | / | /
C=C(C)CNC(=O)CCc1nnc(Cc2cccc(C(F)(F)F)c2)o1 | . | . | . | . | 43.0 | .
CN1C[C@H]2[C@@H](c3ccccc31)[C@H](CO)N2C(=O)C1CCCCC1 | / | / | / | / | . | /
Cc1cc(C)nc(NS(=O)(=O)c2ccc(NC(=O)c3ccc4c(c3)OCCO4)cc2)n1 | . | . | . | . | 43 | .
CCOC(=O)c1[nH]c2c(c1C)C(=O)CC(c1ccco1)C2 (stereo unspecified) | . | . | . | . | . | .
CC(=O)c1ccc(N2CCN(C(=O)COc3ccccc3F)CC2)c(F)c1 | . | . | 10 | . | / | .
CC(/C=C1\SC(=O)N(CC(=O)Nc2ccc(O)cc2)C1=O)=C\c1ccccc1 | . | . | 10 | . | . | 28
O=C(Nc1ccc2ccccc2c1)c1ccccc1Cl | / | / | / | / | . | /
C/C=C/c1cnc2c(c1)C(=O)N([C@H](C)CO)C[C@H](C)[C@H](CN(C)C(=O)Nc1c(C)noc1C)O2 | / | / | / | / | . | /
O=C(N/N=C/c1ccc([N+](=O)[O-])o1)c1cc2c(ccc3ccccc32)o1 | / | . | . | . | . | /
O=C1N=C(N2CCOCC2)S/C1=C\c1cccs1 | . | . | . | . | . | .
O=C(C[C@@H]1C[C@H]2c3cc(NC(=O)NC4CCCC4)ccc3O[C@H]2[C@H](CO)O1)NCc1ccc(Cl)cc1 | / | / | / | / | . | /
CCCCCCCn1c(=N)n(CC(O)c2ccco2)c2ccccc21 (stereo unspecified) | . | . | . | . | 44 | .
CCOc1cc(/C=N/NC(=O)c2cc3c(ccc4ccccc43)o2)ccc1O | / | . | 28 | . | . | /
N#Cc1ccc(-c2ccc3c(c2)[C@@H]2[C@@H](CCN2C(=O)c2ccccc2F)[C@@H](CO)N3)cc1 | / | / | / | / | . | /
Cc1cc(NC(=O)c2ccc3[nH]c(C)c(C)c3c2)ccn1 | / | 37 | 12 | . | . | /
COCc1cc(C)nc(OCC(=O)N/N=C/c2cccc(OC)c2)c1C#N | . | . | . | . | / | .
CC1(C)Cc2c(c(-c3ccco3)nc3sc4c(NCCN5CCOCC5)ncnc4c23)CO1 | . | . | . | . | . | .
Cc1cc(-c2nc3cc(F)ccc3s2)ccc1N | / | / | 13 | / | . | /
CCOc1cc(/C=C2\C(=O)N(c3nc(-c4ccc(Br)cc4)cs3)N=C2c2ccccc2)ccc1O | . | . | 16 | . | / | .
CCN(CC)CCNC(Cc1ccccc1)c1cccc(OC)c1 (stereo unspecified) | / | / | 13 | / | . | /
COc1cc(NC(=O)COc2ccc(Cl)cc2)ccc1NC(=O)C(C)C | . | . | . | . | . | .
COc1ccc(S(=O)(=O)N2C[C@@H](O)COC[C@@H]3O[C@H](CC(=O)N[C@@H]4CCN(Cc5ccccc5)C4)CC[C@H]32)cc1 | / | / | / | / | . | /
C/C(CCc1ccc2c(c1)OCO2)=N\N=C(/N)SC1CC(=O)N(c2ccc(Cl)cc2)C1=O (stereo unspecified) | . | . | 16.0 | . | / | .
N#Cc1c(NC(=S)NC(=O)c2ccccc2)sc2c1CCC2 | . | . | 11 | . | . | .
SMILES | ZTA DNA inh | FID counter | NR3A LBD binder | NS3 helicase inh | FGF22 binding | EBNA-1 inhibitor
COc1ccc(CN(C)C[C@H]2OCCCC[C@H](C)Oc3ccc(NC(=O)Nc4cccc5ccccc45)cc3C(=O)N([C@@H](C)CO)C[C@@H]2C)cc1 | / | / | / | / | . | /
COc1cc(/C=C2/SC(=S)N(Cc3ccccc3)C2=O)ccc1OS(C)(=O)=O | . | . | . | . | . | .
C[C@@H]1CCCCO[C@H](CN(C)Cc2ccc(C(F)(F)F)cc2)[C@@H](C)CN([C@@H](C)CO)C(=O)c2cc(NC(=O)NC3CCCCC3)ccc2O1 | / | / | / | / | . | /
CCOC(=O)c1cc(CC)sc1NC(=O)c1cc(OCC)c(OCC)c(OCC)c1 | . | . | 11 | . | . | .
N#CCCN1CCN(C2=NC(=O)/C(=C\c3cccs3)S2)CC1 | . | . | . | . | 44 | .
CC(=O)Nc1sc(N/N=C/c2ccccc2)nc1-c1ccc(C)cc1 | . | . | 11 | . | . | .
Cc1cc(Nc2ccccc2)nc2cc(O)ccc12 | . | . | . | . | . | .
